Measured values reported in ChEMBL document CHEMBL1148217, “Potential antipsoriatic avarol derivatives as antioxidants and inhibitors of PGE(2) generation and proliferation in the HaCaT cell line” (J Nat Prod, 2004).

Legend:
[1] = tested on: HaCaT; assay: Inhibition of PGE2 production in human HaCaT cells at 5 uM after 24 hrs by RIA; format: functional
[2] = tested on: Neutrophil; assay: Inhibition of TPA-induced ROS production in human neutrophils at 5 uM by chemiluminescence; format: functional
[3] = Antiproliferative activity against human HaCaT cells assessed as [3H]thymidine incorporation at 5 uM after 24 hrs; format: cell-based
[4] = tested on: HaCaT; assay: Cytotoxicity against human HaCaT cells assessed as plasma membrane integrity damage at 5 uM; format: cell-based
In short: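 Membrane damage in treated HaCaT keratinocytes was measured as LDH leakage into the culture medium, read as A550nm (mU), with compounds at 5 µM. Results are mean ± SEM; ANOVA followed by Dunnett's t-test.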

[5] = tested on: HaCaT; assay: Antiproliferative activity against human HaCaT cells assessed as [3H]thymidine incorporation after 24 hrs; format: cell-based
In short: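 HaCaT keratinocytes were grown in DMEM with 10% FCS, penicillin and streptomycin at 37 °C and 5% CO₂. Cells were seeded at 4 × 10⁴/well for 24 h, then the medium was replaced and compounds or vehicle (1% EtOH) added for 24 h. Cells were pulsed 6 h with methyl-³H-thymidine (1 µCi/mL), and incorporation was counted by scintillation. %I at 5 µM; IC₅₀ from ≥4 concentrations (n = 6); mean ± SEM.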

[6] = tested on: Radical scavenging activity; assay: Antioxidant activity assessed as DPPH free radical scavenging activity after 30 mins by assay in solution
[7] = tested on: Neutrophil; assay: Inhibition of TPA-induced ROS production in human neutrophils by chemiluminescence; format: functional, cell-based
[8] = tested on: HaCaT; assay: Inhibition of PGE2 production in human HaCaT cells after 24 hrs by RIA; format: functional, cell-based

SMILES	inhibition at 5 µM [1] [%]	inhibition at 5 µM [2] [%]	inhibition at 24 h, 5 µM [3] [%]	Activity [4] [%]	IC50 [5] [nM]	IC50 [6] [µM]	IC50 [7] [nM]	IC50 [8] [nM]
CC1=CCC[C@H]2[C@](C)(CC3=CC(=O)C=C(NCCc4c[nH]c5ccccc45)C3=O)[C@@H](C)CC[C@]12C	47.1	25.2	33.3					
CC1=CCC[C@H]2[C@](C)(CC3=CC(=O)C(NCCc4c[nH]c5ccccc45)=CC3=O)[C@@H](C)CC[C@]12C	50.4	26.7	36.7					
CNC1=CC(=O)C(C[C@]2(C)[C@@H](C)CC[C@]3(C)C(C)=CCC[C@@H]23)=CC1=O	54.8	37.8	33.5					
O=C1c2c(O)cccc2Cc2cccc(O)c21 [ANTHRALIN]		31.2	73.8	59	2900			
CC1=CCC[C@H]2[C@](C)(Cc3cc(O)ccc3O)[C@@H](C)CC[C@]12C [AVAROL]	4.9	71.7	18.9			18	3600	
COc1cc2ccc(=O)oc2c(O)c1O [FRAXETIN]		76.4					1000	
CS(=O)(=O)Nc1ccc([N+](=O)[O-])cc1OC1CCCCC1 [NS-398]	93.8							10
